This is an account of results in publication PMC9977181 (Science Advances, 2023).

Test [1] deals with T1, ATM (Homo sapiens, UniProt Q13315). Kind of test: ATM-SPARK activation by DNA-damaging drugs in U87 cells. Format: cell-based.
The next test has as its system HeLa cells. Kind of test: HeLa cell growth assay. The test is classed as cell-based, human.
Test [2] concerns the target T1, ATM. The experiment in a line: ATM-SPARK reporter imaging in living HEK293 cells, ATM activated by etoposide. The test is classed as cell-based.
Test [3] addresses T1, ATM. The experiment in a line: Western blot of phosphorylated ATM. The test is classed as cell-based. A digest of the protocol:
(§1)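 HEK293 cells were pretreated 1 h with a test compound titration starting at 1 μM, then given NCS (500 ng/ml) for 1 h. Lysates were resolved on 4–12% bis-tris gels, probed with primary antibodies (1:1000) and HRP secondaries, and detected by ECL on film. The phospho/total band ratio was normalized to DMSO-treated cells. IC50 was obtained by nonlinear fit.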

The target of a further test is ATR (Homo sapiens, UniProt Q13535). The experiment in a line: Western blot of phosphorylated ATR. Format: cell-based. The note with it: HEK293 cells, NCS-induced DNA damage. A digest of the protocol:
as §1

Another test addresses DNA-PK (Homo sapiens, UniProt P78527). The experiment in a line: Western blot of phosphorylated DNA-PK. Format: cell-based. The note with it: HEK293 cells, NCS-induced DNA damage. In outline:
as §1

Test [4] concerns the target T1, ATM. The experiment in a line: ATM-SPARK ATM activity in HeLa or T98G cancer cells preincubated with inhibitor. The note with it: HeLa and T98G cells, ATM activated using etoposide. Format: cell-based.
Test [5] has as its system ATM-deficient MDA-MB-231 cells. The experiment in a line: Growth inhibition with NCS in ATM-deficient MDA-MB-231 cells. Format: cell-based, human. To be noted: ATM-deficient cell line.
The target of test [6] is T1, ATM. The test is classed as cell-based. The note with it: HEK293 cells preincubated with NCS.

T1 sequence (Q13315 whole entry): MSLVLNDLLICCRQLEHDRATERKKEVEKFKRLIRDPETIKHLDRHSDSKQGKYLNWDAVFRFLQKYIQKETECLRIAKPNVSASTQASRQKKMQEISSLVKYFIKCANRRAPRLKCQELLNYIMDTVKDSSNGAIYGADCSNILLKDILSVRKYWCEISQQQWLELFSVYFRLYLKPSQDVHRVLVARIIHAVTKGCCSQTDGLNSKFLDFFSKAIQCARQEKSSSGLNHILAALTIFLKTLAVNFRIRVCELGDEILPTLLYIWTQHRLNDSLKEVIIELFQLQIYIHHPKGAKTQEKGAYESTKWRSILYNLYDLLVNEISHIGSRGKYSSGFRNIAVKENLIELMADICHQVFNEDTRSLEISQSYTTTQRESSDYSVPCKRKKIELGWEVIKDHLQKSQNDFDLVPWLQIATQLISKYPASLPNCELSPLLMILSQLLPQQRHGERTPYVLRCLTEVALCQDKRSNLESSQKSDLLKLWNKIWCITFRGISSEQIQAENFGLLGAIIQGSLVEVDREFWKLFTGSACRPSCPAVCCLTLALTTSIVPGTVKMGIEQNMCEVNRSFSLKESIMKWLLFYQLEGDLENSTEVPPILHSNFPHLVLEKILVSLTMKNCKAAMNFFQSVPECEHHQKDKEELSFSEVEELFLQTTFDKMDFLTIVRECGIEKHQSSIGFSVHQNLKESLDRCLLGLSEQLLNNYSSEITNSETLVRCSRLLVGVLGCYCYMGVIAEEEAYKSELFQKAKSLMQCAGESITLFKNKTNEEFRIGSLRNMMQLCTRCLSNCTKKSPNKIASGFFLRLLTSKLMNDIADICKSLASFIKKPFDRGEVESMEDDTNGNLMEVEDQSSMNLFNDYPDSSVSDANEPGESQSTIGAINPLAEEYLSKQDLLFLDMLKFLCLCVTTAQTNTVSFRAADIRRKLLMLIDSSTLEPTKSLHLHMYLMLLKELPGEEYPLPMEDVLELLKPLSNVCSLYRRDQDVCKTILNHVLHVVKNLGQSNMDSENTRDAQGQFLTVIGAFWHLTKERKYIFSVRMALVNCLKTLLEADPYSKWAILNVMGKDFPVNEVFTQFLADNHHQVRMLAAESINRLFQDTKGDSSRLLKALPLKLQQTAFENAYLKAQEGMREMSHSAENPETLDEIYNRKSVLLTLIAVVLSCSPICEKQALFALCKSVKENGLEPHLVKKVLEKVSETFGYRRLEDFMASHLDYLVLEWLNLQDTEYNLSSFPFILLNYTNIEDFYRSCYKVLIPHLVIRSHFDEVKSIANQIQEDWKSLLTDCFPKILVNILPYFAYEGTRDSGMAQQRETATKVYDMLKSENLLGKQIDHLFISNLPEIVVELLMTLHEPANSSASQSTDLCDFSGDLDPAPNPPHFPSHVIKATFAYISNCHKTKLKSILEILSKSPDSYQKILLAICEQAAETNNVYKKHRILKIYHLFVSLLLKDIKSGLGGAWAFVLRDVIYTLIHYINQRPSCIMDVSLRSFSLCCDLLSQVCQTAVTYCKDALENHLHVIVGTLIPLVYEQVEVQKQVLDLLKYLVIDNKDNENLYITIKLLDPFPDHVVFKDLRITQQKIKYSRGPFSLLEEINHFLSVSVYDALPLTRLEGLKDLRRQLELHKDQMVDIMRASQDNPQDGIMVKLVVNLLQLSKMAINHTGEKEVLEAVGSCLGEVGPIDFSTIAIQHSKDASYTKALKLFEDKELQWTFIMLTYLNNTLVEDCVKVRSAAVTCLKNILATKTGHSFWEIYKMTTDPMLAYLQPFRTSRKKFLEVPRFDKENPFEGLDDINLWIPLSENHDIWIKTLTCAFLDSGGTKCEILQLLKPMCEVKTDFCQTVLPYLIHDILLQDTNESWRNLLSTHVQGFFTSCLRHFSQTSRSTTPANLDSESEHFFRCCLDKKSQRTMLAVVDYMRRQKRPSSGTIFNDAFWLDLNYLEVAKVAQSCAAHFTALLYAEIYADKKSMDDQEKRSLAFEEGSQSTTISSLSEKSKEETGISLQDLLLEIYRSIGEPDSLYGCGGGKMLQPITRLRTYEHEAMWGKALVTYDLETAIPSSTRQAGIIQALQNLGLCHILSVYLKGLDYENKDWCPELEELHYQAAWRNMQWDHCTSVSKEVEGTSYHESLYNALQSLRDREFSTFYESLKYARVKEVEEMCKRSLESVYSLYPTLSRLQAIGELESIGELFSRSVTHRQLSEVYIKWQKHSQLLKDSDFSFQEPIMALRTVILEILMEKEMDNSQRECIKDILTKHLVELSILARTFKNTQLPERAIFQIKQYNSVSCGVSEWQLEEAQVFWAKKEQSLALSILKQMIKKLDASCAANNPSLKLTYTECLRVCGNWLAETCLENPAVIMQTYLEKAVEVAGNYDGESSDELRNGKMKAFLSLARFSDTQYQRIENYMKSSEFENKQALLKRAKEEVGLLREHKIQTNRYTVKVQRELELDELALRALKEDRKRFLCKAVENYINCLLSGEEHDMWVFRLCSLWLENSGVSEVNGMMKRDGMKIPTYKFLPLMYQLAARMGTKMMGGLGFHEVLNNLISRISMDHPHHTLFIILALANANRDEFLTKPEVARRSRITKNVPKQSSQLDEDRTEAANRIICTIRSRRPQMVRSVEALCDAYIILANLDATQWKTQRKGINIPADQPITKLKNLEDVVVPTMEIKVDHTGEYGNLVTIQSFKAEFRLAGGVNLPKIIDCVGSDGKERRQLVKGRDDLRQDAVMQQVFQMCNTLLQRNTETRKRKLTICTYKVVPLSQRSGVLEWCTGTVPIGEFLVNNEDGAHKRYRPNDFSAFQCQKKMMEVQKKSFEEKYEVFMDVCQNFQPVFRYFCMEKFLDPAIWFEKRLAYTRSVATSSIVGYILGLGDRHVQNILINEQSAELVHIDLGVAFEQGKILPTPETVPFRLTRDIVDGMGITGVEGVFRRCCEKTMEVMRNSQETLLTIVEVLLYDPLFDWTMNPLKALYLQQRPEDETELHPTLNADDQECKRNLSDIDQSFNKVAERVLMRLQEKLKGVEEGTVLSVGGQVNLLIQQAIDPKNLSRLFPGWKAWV

With `CC[C@@]1(O)C(=O)OCc2c1cc1n(c2=O)Cc2cc3ccccc3nc2-1` [camptothecin], the “activation of ATM (ATM-SPARK signal)” value at ATM [1] was “failed to activate ATM”.

For the compound neocarzinostatin [NCS], the “inhibition of cancer cell proliferation by NCS itself” value with HeLa cells (NCS 180 ng/ml, 3 days) is ~ 35%.

Turning to `O=C1NC(=O)/C(=C\c2ccc3nccnc3c2)S1` [AS605240], the “ATM activity in inhibitor-incubated cells (ATM-SPARK signal), screening” value on ATM [2] (1 μM compound) is reported as “blocked ATM”.

`COc1ccc(-c2ccc3ncc4c(c3c2)n(-c2ccc(N3CCNCC3)c(C(F)(F)F)c2)c(=O)n4C)cn1` [BGT226]: the IC50 against ATM [3] was found to be 3.1 ± 0.8 nM. Further, the “inhibition of ATR (pATR 1989 Western blot)” value against ATR is on record as “no inhibitory activity”. On DNA-PK, the “fold lower activity against DNA-PK than against ATM” value stood at 30 fold. Further, the “sensitization of growth inhibition in response to NCS treatment” value in the test with HeLa cells (NCS + 4 nM or 11 nM inhibitor (fig. S26)) is reported as “sensitizes”. Besides, at ATM [4], the “activity against ATM in cancer cells (ATM-SPARK)” value is “potent activity against ATM”. For the same compound, the “effect in growth inhibition when combined with NCS” value in test [5] is recorded as “lost”.

As for `CN1CCN(c2ccc(-n3cc(-c4ccncc4OCC4CCNCC4)cn3)cc2)CC1` [MELK-8A], the “inhibitory activity against ATM (ATM-SPARK signal)” value against ATM [2] was “no activity against ATM”.

Consider `O=c1cc(-c2cccc3c2Sc2ccccc2S3)oc(N2CCOCC2)c1` [KU-55933], for which, at ATM [6], the “half-time of ATM-SPARK droplet disassembly” value is ~ 1.5 min and the “time to disassembly of ATM-SPARK reporter droplets after inhibitor addition” value was ≤ 4 min.
